Laboratory results from ChEMBL document CHEMBL1152305, “Synthesis and ribonucleotide reductase inhibitory activity of thiosemicarbazones” (Bioorg Med Chem Lett, 2008).

Test: Inhibition of human recombinant ribonucleotide reductase expressed in BL21 (DE3) bacteria assessed as conversion of [3H]CDP to [3H]dCDP
Outline: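 Recombinant human hRRM1 and hRRM2 subunits (BL21(DE3) expression, Ni(II) affinity purified) preincubated together with compound at room temperature 30 min, 1% v/v DMSO final. Phosphodiesterase dephosphorylation, HPLC radio-flow separation of cytidine/deoxycytidine. IC50 from nonlinear fit versus DMSO control; three tests in duplicate.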

Row | Compound | IC50 [µM]
1 | COc1cc(/C=N/NC(=S)Nc2ccccc2)ccc1O | > 500
2 | Oc1ccc(/C=N/NC(=S)Nc2ccccc2)cc1 | 242
3 | COc1cc(/C=N/NC(=S)Nc2ccc(Cl)cc2)ccc1O | > 500
4 | O=[N+]([O-])c1ccccc1NC(=S)N/N=C/c1ccc(O)cc1 | 39.3
5 | Oc1ccc(/C=N/NC(=S)Nc2cccc(Cl)c2)cc1 | 29.3
6 | Oc1ccccc1/C=N/NC(=S)Nc1ccccc1 | > 500
7 | Oc1ccc(/C=N/NC(=S)Nc2ccccc2O)cc1 | 29.3
8 | Oc1ccc(/C=N/NC(=S)Nc2cccc(O)c2)cc1 | 28.6
9 | COc1ccccc1NC(=S)N/N=C/c1ccc(O)cc1 | 41.6

The remaining lines, values ahead:

Row | IC50 [µM] | Compound
10 | 287 | Oc1ccc(/C=N/NC(=S)Nc2ccc(Cl)cc2)cc1
11 | 43.3 | Oc1ccc(/C=N/NC(=S)Nc2ccc(O)cc2)cc1
12 | > 500 | S=C(N/N=C/c1ccco1)Nc1ccc(Cl)cc1
13 | > 500 | Oc1ccccc1/C=N/NC(=S)Nc1ccc(Cl)cc1
14 | 36.5 | Cc1ccccc1NC(=S)N/N=C/c1ccc(O)cc1
15 | 46.8 | Oc1ccc(/C=N/NC(=S)Nc2ccccc2Cl)cc1
16 | 30.4 | Cc1cccc(NC(=S)N/N=C/c2ccc(O)cc2)c1
17 | 45.1 | O=[N+]([O-])c1ccc(NC(=S)N/N=C/c2ccc(O)cc2)cc1
18 | > 500 | S=C(N/N=C/c1cccs1)Nc1ccc(Cl)cc1
19 | 14.2 | Cc1ccc(NC(=S)N/N=C/c2ccc(O)cc2)cc1
20 | 148 | NC(=O)NO [HYDROXYUREA]
21 | 2.25 | NC(=S)N/N=C/c1ncccc1N [TRIAPINE]
